Rows were chosen to be rich in hits. Some 1.3% of all compounds tested hit in one or more screens of this group.
Tn7 DDE FP: inhibitors of Tn7 peptide binding to fibrin DD(E), primary screen, biochemical, fluorescence polarization, human fibrin, Tn7 probe; FP displacement of FITC-Tn7 peptide from fibrin DD(E); 0% = median of compound wells per plate; AID 720508, 2013; inhibition, % at 8.3 µM; 370,000 compounds, 0.13% hits;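 active means inhibition above the mean of compounds falling within the control limits plus 3 SD of them, cut at about 14% in these data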;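 further: 0% = plate median of compound wells and 100% = 10 µM Aha-Tn7 peptide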
Target sequence (P02675 whole entry, looked up): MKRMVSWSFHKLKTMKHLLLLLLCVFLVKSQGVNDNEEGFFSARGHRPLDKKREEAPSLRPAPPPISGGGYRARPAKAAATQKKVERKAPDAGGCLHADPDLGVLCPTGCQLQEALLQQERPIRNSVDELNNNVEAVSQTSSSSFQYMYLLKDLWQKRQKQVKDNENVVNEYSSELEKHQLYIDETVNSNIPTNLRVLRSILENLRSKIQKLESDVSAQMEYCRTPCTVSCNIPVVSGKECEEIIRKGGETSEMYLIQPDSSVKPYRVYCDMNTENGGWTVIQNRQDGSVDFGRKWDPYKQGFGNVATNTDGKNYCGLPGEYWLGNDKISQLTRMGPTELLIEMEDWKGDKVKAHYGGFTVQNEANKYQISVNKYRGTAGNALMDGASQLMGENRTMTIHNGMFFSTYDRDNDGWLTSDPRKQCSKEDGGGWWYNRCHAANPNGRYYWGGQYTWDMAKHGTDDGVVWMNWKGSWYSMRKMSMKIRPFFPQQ
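Assay system: human fibrin DD(E). Input: DD(E) 2 µM final. Medium: Tris buffer with calcium and detergent, pH 7.8. Compound dosing: single point at 8.3 µM. Timing: 10 min plus 3 h, room temperature. Technique: fluorescence polarization of the labelled Tn7 tracer. Read-out: percent inhibition. Replicates: singlicate testing.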
aDG glyco up: activators of alpha-DG glycosylation, primary screen, uHTS, Pro5-aDG cells, AlphaScreen; AID 624168, 2012; alpha-DG glycosylation AlphaScreen (IIH6); 0% Pro5, 100% B10-LARGE cell signal; 360,000 compounds, 0.22% hits; activation, % at 10 µM;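 active means activation of at least 8% versus controls, or a plate z-score of at least 8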;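 further: Pro5 are CHO cells carrying HIG-tagged alpha-DG that lacks glycosylation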
DDE Tn6 FP inh: inhibitors of Tn6 peptide binding to fibrin DD(E), primary screen, biochemical, fluorescence polarization, human fibrin, Tn6 probe; Fibrin DD(E) TRITC-Tn6 fluorescence polarization displacement; inhibition, % at 8.3 µM; 370,000 compounds, 0.21% hits;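 active means inhibition above a per-campaign cutoff: mean of compounds within control limits plus 3 SD, cut at about 15% in these data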;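 further: 0% = median of all compound wells on the plate and 100% = blocking peptide control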
NRP1-CendR mod: modulators of CendR peptide binding to NRP-1, primary screen, biochemical, fluorescence polarization, uHTS. FAM-RPARPAR peptide binding to NRP-1. inhibition, % at 25 µM. 360,000 compounds, 0.85% hits;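 active means inhibition or corrected inhibition above about 18%, plus a signal ratio from 0.5 to 1.5, limit read from the data, passing the limit was not always enough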
* hit, by the source's call; nt = no result given.

SMILES	Tn7 DDE FP	aDG glyco up	DDE Tn6 FP inh	NRP1-CendR mod
CCCCN1CN2Cc3ccccc3C2CS1(=O)=O (configuration not stated)	2	nt	-3	nt
COCCNC(=O)/C(C#N)=C/c1c(N2CCN(c3cccc(Cl)c3)CC2)nc2c(C)cccn2c1=O	-9	0	-1	19*
O=C(O)CSc1cc(NS(=O)(=O)c2ccc(Br)cc2)c2ccccc2c1O	3	3.4*	-8	8
COc1cc(C(=O)Nc2cc3c(cc2N2CCCCC2)n(C)c(=O)n3C)cc(OC)c1OC	-1	0	3	28*
COC(=O)[C@]12CCCCC=C1N(Cc1ccc(OC)cc1)C(=O)[C@@H]2CC(=O)N1CCN(C(=O)c2ccco2)CC1	-7	nt	6	nt
Cc1noc(C)c1C(=O)OCC(=O)NCc1ccccc1	-1	0	3	24*
c1ccc(Cc2cnc(N3CCN(Cc4cccc(-c5ccsc5)n4)CC3)nc2)cc1	-3	nt	0	nt
Cc1ccc(C(=O)Cn2c(=N)n(N)c3ccccc32)cc1	-14	0	-2	-4
O=C(N/N=C/c1ccc([N+](=O)[O-])s1)C(O)c1ccccc1 (configuration not stated)	1	11*	-2	6
Clc1ccccc1N=Nc1ccccn1	10	0	14	41*
CC(C)C[C@H]1COc2cc(Br)ccc2S(=O)(=O)N1Cc1ccc(F)cc1F	-4	nt	-10	nt
Cc1ccc(S(=O)(=O)N2C[C@H]3C(=O)C[C@@H](c4ccccc4)N(S(=O)(=O)c4ccccc4[N+](=O)[O-])[C@H]3C[C@H]2c2ccccc2)cc1	3	-1	1	11
CN(C)C(=O)C[C@H]1C[C@@H]2c3cc(NC(=O)NC4CCCC4)ccc3O[C@@H]2[C@@H](CO)O1	-2	nt	2	nt
O=C(CSc1nnc(COc2ccccc2)n1-c1ccc(Cl)cc1)Nc1ccc2c(c1)OCCO2	-1	nt	-4	nt
C=CCn1c(Cc2cccs2)nnc1SCC(=O)Nc1cccc2ccccc12	5	nt	0	nt
N#Cc1ccccc1Cn1c(=O)n(Cc2ccc(C(=O)NCc3ccco3)cc2)c(=O)c2sccc21	0	0	7	-3
Cc1ccc(S(=O)(=O)N2CCCCC2)cc1NC(=O)CSCC(=O)O	-3	1	-2	59*
COc1c(O)cccc1[C@H](O)C1CCN(CCc2ccc(F)cc2)CC1	2	0	-2	43*
COc1cc(/C=C2/SC(=O)N(Cc3ccccc3Cl)C2=O)ccc1OCc1ccncc1	5	0	7	21*
O=C(CSc1n[nH]c(=O)[nH]c1=O)Nc1ccc(Br)cc1Br	1	0	1	31*
Cc1ccc(S(=O)(=O)N(C)Cc2ccc(C(=O)N/N=C/c3ccc(OC(F)F)cc3OC(F)F)cc2)cc1	1	0	-5	31*
COc1cccc(-c2sc3ccc(OC)cc3c2-c2ccc(OCCN(C)C)cc2)c1	1	8.6*	-4	6
COc1ccccc1NS(=O)(=O)c1ccc(OC)c(OC)c1	-6	0	-4	-6
O=C(N/N=C/c1c[nH]c2ccccc12)c1cccc(Cl)c1	-3	0	5	3
CNC(=O)C[C@@H]1CC[C@@H]2[C@H](COC[C@H](O)CN2S(=O)(=O)c2ccccc2Cl)O1	5	0	9	32*
SMILES	Tn7 DDE FP	aDG glyco up	DDE Tn6 FP inh	NRP1-CendR mod
C#CCN(Cc1ccco1)C(=O)c1nnc2c3cc(OC)ccc3n(S(=O)(=O)c3ccc(OC)cc3)c2n1	0	nt	2	nt
CCN(CC)C(=O)O[C@H]1CC[C@@]23CCCN2C(=O)CCC[C@H]3[C@H]1C	7	nt	2	nt
CCCC[C@H]1C2CC(OC(=O)Nc3ccc(Cl)cc3)C(C2)[C@H]2CCCCN21 (some centres not stated)	2	nt	2	nt
COC(=O)c1cc(C(=O)OC)n(Cc2ccc(Br)cc2)n1	4	0	13	32*
CC(=O)Nc1ccc(-c2ccnc3c2CC(C(=O)Nc2cccc(C(C)=O)c2)O3)cc1 (configuration not stated)	-4	0	-5	-1
COc1ccc(-n2nc(C(=O)NCC(=O)NC3CCCCCC3)c3ccccc3c2=O)c(OC)c1	-4	0	5	19*

From PubChem
